Source: ChEMBL document CHEMBL4834437, “Improvement of Oral Bioavailability of Pyrazolo-Pyridone Inhibitors of the Interaction of DCN1/2 and UBE2M” (J Med Chem, 2021)

Experiments:
[1] = Toxicity in C57BL/6 mouse assessed as adverse effect at 50 mg/kg, po administered as single dose measured after 48 hrs; type: organism-based; conditions: in vivo
In short: (§1)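 Mice were watched for adverse reactions for 48 h after a single iv (15 mg/kg) or oral (50 mg/kg) dose. Vehicle was EtOH/PG/PEG/PBS (10/10/40/39, pH 7.4) with 1% (w/v) […]-β-cyclodextrin.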

[2] = Toxicity in C57BL/6 mouse assessed as adverse effect at 15 mg/kg, iv administered as single dose measured after 48 hrs; type: organism-based; conditions: in vivo; in short: as §1
[3] = mouse, in vivo, po, 50 mg/kg, 24 h
[4] = Oral bioavailability in C57BL/6 mouse at 50 mg/kg administered as single dose measured up to 24 hrs by LC/MS analysis; type: ADME, organism-based; conditions: in vivo
In short: (§2)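 Single dose given to mice either intravenously at 15 mg/kg or orally at 50 mg/kg. Plasma drug concentration was followed over 24 h. Concentrations below LLOQ were reported as half LLOQ.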

[5] = AUC in C57BL/6 mouse at 50 mg/kg, po administered as single dose measured up to 24 hrs by LC/MS analysis; type: ADME, organism-based; set-up: route oral, dose 50 mg/kg, time <=24; conditions: in vivo
In short: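 Plasma drug concentration followed over 24 h. Concentrations below LLOQ were entered as half LLOQ. The same formulation was used for a separate intravenous arm at 15 mg/kg.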

[6] = Toxicity in C57BL/6 mouse assessed as effect on sodium level at 200 mg/kg, po administered as single dose measured after 48 hrs; type: organism-based; conditions: in vivo
[7] = Toxicity in C57BL/6 mouse assessed as effect on Na/K ratio at 200 mg/kg, po administered as single dose measured after 48 hrs; type: organism-based; conditions: in vivo
[8] = Toxicity in C57BL/6 mouse assessed as effect on Na/K ratio at 50 mg/kg, po administered as 10 consecutive doses measured after 48 hrs; type: organism-based; conditions: in vivo
[9] = Toxicity in C57BL/6 mouse assessed as effect on potassium level at 200 mg/kg, po administered as single dose measured after 48 hrs; type: organism-based; conditions: in vivo
[10] = Toxicity in C57BL/6 mouse assessed as effect on albumin level at 200 mg/kg, po administered as single dose measured after 48 hrs; type: organism-based; conditions: in vivo
[11] = Toxicity in C57BL/6 mouse assessed as effect on monocyte level at 50 mg/kg, po administered as 10 consecutive doses measured after 48 hrs; type: organism-based; conditions: in vivo
[12] = Toxicity in C57BL/6 mouse assessed as effect on BUN/creatinine ratio at 200 mg/kg, po administered as single dose measured after 48 hrs; type: organism-based; conditions: in vivo
[13] = Toxicity in C57BL/6 mouse assessed as effect on calcium level at 200 mg/kg, po administered as single dose measured after 48 hrs; type: organism-based; conditions: in vivo
[14] = Toxicity in C57BL/6 mouse assessed as effect on BUN at 50 mg/kg, po administered as 10 consecutive doses measured after 48 hrs; type: organism-based; conditions: in vivo
[15] = Toxicity in C57BL/6 mouse assessed as effect on potassium level at 50 mg/kg, po administered as 10 consecutive doses measured after 48 hrs; type: organism-based; conditions: in vivo
[16] = Toxicity in C57BL/6 mouse assessed as effect on A/G ratio at 50 mg/kg, po administered as 10 consecutive doses measured after 48 hrs; type: organism-based; conditions: in vivo
[17] = Toxicity in C57BL/6 mouse assessed as effect on MCH level at 50 mg/kg, po administered as 10 consecutive doses measured after 48 hrs; type: organism-based; conditions: in vivo
[18] = Toxicity in C57BL/6 mouse assessed as effect on glucose level at 200 mg/kg, po administered as single dose measured after 48 hrs; type: organism-based; conditions: in vivo
[19] = Toxicity in C57BL/6 mouse assessed as effect on HGB level at 50 mg/kg, po administered as 10 consecutive doses measured after 48 hrs; type: organism-based; conditions: in vivo
[20] = Toxicity in po dosed C57BL/6 mouse assessed as maximum tolerated dose administered as single dose measured after 48 hrs; type: organism-based; conditions: in vivo
[21] = Toxicity in C57BL/6 mouse assessed as effect on cholesterol level at 50 mg/kg, po administered as 10 consecutive doses measured after 48 hrs; type: organism-based; conditions: in vivo
[22] = system: HCC95; test: Inhibition of colony formation in human HCC95 cells at 10 uM measured after 10 days by nitroblue tetrazolium chloride reagent based assay relative to control; conditions: HCC95, 240 h
[23] = Toxicity in C57BL/6 mouse assessed as effect on platelet level at 50 mg/kg, po administered as 10 consecutive doses measured after 48 hrs; type: organism-based; conditions: in vivo
[24] = Toxicity in C57BL/6 mouse assessed as effect on creatinine level at 200 mg/kg, po administered as single dose measured after 48 hrs; type: organism-based; conditions: in vivo
[25] = Toxicity in C57BL/6 mouse assessed as effect on HCT level at 50 mg/kg, po administered as 10 consecutive doses measured after 48 hrs; type: organism-based; conditions: in vivo
[26] = Toxicity in C57BL/6 mouse assessed as effect on globulin level at 200 mg/kg, po administered as single dose measured after 48 hrs; type: organism-based; conditions: in vivo
[27] = Toxicity in C57BL/6 mouse assessed as effect on phosphorous level at 200 mg/kg, po administered as single dose measured after 48 hrs; type: organism-based; conditions: in vivo
[28] = Oral bioavailability in C57BL/6 mouse; type: ADME, organism-based; conditions: in vivo; in short: as §2
[29] = Toxicity in C57BL/6 mouse assessed as effect on globulin level at 50 mg/kg, po administered as 10 consecutive doses measured after 48 hrs; type: organism-based; conditions: in vivo
[30] = Toxicity in C57BL/6 mouse assessed as effect on albumin level at 50 mg/kg, po administered as 10 consecutive doses measured after 48 hrs; type: organism-based; conditions: in vivo
[31] = Toxicity in C57BL/6 mouse assessed as effect on cholesterol level at 200 mg/kg, po administered as single dose measured after 48 hrs; type: organism-based; conditions: in vivo
[32] = Toxicity in C57BL/6 mouse assessed as effect on AST level at 50 mg/kg, po administered as 10 consecutive doses measured after 48 hrs; type: organism-based; conditions: in vivo
[33] = Toxicity in C57BL/6 mouse assessed as effect on MCHC level at 50 mg/kg, po administered as 10 consecutive doses measured after 48 hrs; type: organism-based; conditions: in vivo
[34] = Toxicity in C57BL/6 mouse assessed as effect on calcium level at 50 mg/kg, po administered as 10 consecutive doses measured after 48 hrs; type: organism-based; conditions: in vivo
[35] = Toxicity in C57BL/6 mouse assessed as effect on CPK level at 200 mg/kg, po administered as single dose measured after 48 hrs; type: organism-based; conditions: in vivo
[36] = Toxicity in C57BL/6 mouse assessed as effect on BUN at 200 mg/kg, po administered as single dose measured after 48 hrs; type: organism-based; conditions: in vivo
[37] = Toxicity in C57BL/6 mouse assessed as effect on chloride level at 50 mg/kg, po administered as 10 consecutive doses measured after 48 hrs; type: organism-based; conditions: in vivo
[38] = Toxicity in C57BL/6 mouse assessed as effect on RBC level at 50 mg/kg, po administered as 10 consecutive doses measured after 48 hrs; type: organism-based; conditions: in vivo
[39] = Toxicity in C57BL/6 mouse assessed as effect on ALT level at 200 mg/kg, po administered as single dose measured after 48 hrs; type: organism-based; conditions: in vivo
[40] = Toxicity in po dosed C57BL/6 mouse assessed as maximum tolerated dose administered as 10 consecutive doses measured after 48 hrs; type: organism-based; conditions: in vivo
[41] = Toxicity in C57BL/6 mouse assessed as effect on creatinine level at 50 mg/kg, po administered as 10 consecutive doses measured after 48 hrs; type: organism-based; conditions: in vivo
[42] = Toxicity in C57BL/6 mouse assessed as effect on MCV level at 50 mg/kg, po administered as 10 consecutive doses measured after 48 hrs; type: organism-based; conditions: in vivo
[43] = Toxicity in C57BL/6 mouse assessed as effect on AST level at 200 mg/kg, po administered as single dose measured after 48 hrs; type: organism-based; conditions: in vivo
[44] = Toxicity in C57BL/6 mouse assessed as effect on CPK level at 50 mg/kg, po administered as 10 consecutive doses measured after 48 hrs; type: organism-based; conditions: in vivo
[45] = Toxicity in C57BL/6 mouse assessed as effect on basophil level at 50 mg/kg, po administered as 10 consecutive doses measured after 48 hrs; type: organism-based; conditions: in vivo
[46] = Toxicity in C57BL/6 mouse assessed as effect on BUN/creatinine ratio at 50 mg/kg, po administered as 10 consecutive doses measured after 48 hrs; type: organism-based; conditions: in vivo
[47] = Toxicity in C57BL/6 mouse assessed as effect on phosphorous level at 50 mg/kg, po administered as 10 consecutive doses measured after 48 hrs; type: organism-based; conditions: in vivo
[48] = Toxicity in C57BL/6 mouse assessed as effect on sodium level at 50 mg/kg, po administered as 10 consecutive doses measured after 48 hrs; type: organism-based; conditions: in vivo
[49] = Toxicity in C57BL/6 mouse assessed as effect on neutrophil level at 50 mg/kg, po administered as 10 consecutive doses measured after 48 hrs; type: organism-based; conditions: in vivo
[50] = Toxicity in C57BL/6 mouse assessed as effect on total bilirubin level at 50 mg/kg, po administered as 10 consecutive doses measured after 48 hrs; type: organism-based; conditions: in vivo
[51] = Toxicity in C57BL/6 mouse assessed as effect on eosinophil level at 50 mg/kg, po administered as 10 consecutive doses measured after 48 hrs; type: organism-based; conditions: in vivo
[52] = Toxicity in C57BL/6 mouse assessed as effect on alkaline phosphatase level at 200 mg/kg, po administered as single dose measured after 48 hrs; type: organism-based; conditions: in vivo
[53] = Toxicity in C57BL/6 mouse assessed as effect on ALT level at 50 mg/kg, po administered as 10 consecutive doses measured after 48 hrs; type: organism-based; conditions: in vivo
[54] = Toxicity in C57BL/6 mouse assessed as effect on lymphocyte level at 50 mg/kg, po administered as 10 consecutive doses measured after 48 hrs; type: organism-based; conditions: in vivo
[55] = Toxicity in C57BL/6 mouse assessed as effect on WBC level at 50 mg/kg, po administered as 10 consecutive doses measured after 48 hrs; type: organism-based; conditions: in vivo
[56] = Toxicity in C57BL/6 mouse assessed as effect on total bilirubin level at 200 mg/kg, po administered as single dose measured after 48 hrs; type: organism-based; conditions: in vivo
[57] = in vivo; conditions: C57BL/6, mouse, plasma
[58] = Toxicity in C57BL/6 mouse assessed as effect on chloride level at 200 mg/kg, po administered as single dose measured after 48 hrs; type: organism-based; conditions: in vivo
[59] = Toxicity in C57BL/6 mouse assessed as effect on A/G ratio at 200 mg/kg, po administered as single dose measured after 48 hrs; type: organism-based; conditions: in vivo
[60] = Toxicity in C57BL/6 mouse assessed as effect on alkaline phosphatase level at 50 mg/kg, po administered as 10 consecutive doses measured after 48 hrs; type: organism-based; conditions: in vivo
[61] = Toxicity in C57BL/6 mouse assessed as effect on glucose level at 50 mg/kg, po administered as 10 consecutive doses measured after 48 hrs; type: organism-based; conditions: in vivo

CCN1C(=O)[C@@H](NC(=O)c2cccc(C)c2)[C@@H](c2ccc(F)cc2)c2c(C)nn(-c3ccccc3)c21 (relative stereo)
Activity [1]: Non-Toxic | Activity [2]: Non-Toxic | Cmax [3]: 360 nM

CCN1C(=O)[C@@H](NC(=O)c2cccc(C(F)(F)F)c2)[C@@H](c2ccc(F)cc2)c2c(C)nn(-c3ccccc3)c21 (relative stereo)
F [4]: 36% | Cmax [3]: 1150 nM | AUC at 24 h [5]: 23.8 µM·h

CCN1C(=O)[C@@H](NC(=O)c2cccc(C(F)(F)F)c2)[C@@H](c2ccc(F)cc2)c2c(CN)nn(-c3ccccc3)c21 (relative stereo)
Activity [6]: Non-Toxic | Activity [7]: Non-Toxic | Activity [8]: Non-Toxic | Activity [9]: Non-Toxic | Activity [10]: Non-Toxic | Activity [11]: Non-Toxic | Activity [12]: Non-Toxic | Activity [13]: Non-Toxic | Activity [14]: Non-Toxic | Activity [15]: Non-Toxic | Activity [16]: Non-Toxic | Activity [17]: Non-Toxic | Activity [18]: Non-Toxic | Activity [19]: Non-Toxic | MTD at 48 h [20]: 200 mg/kg | Activity [21]: Non-Toxic | inhibition at 10 µM [22]: 100% | Activity [23]: Non-Toxic | Activity [24]: Non-Toxic | Activity [25]: Non-Toxic | Activity [26]: Non-Toxic | Activity [27]: Non-Toxic | Cmax [3]: 6000 nM | bioavailability [28]: 92% | Activity [29]: Non-Toxic | Activity [30]: Non-Toxic | Activity [31]: Non-Toxic | Activity [32]: Non-Toxic | Activity [33]: Non-Toxic | Activity [34]: Non-Toxic | Activity [35]: Non-Toxic | Activity [36]: Non-Toxic | Activity [37]: Non-Toxic | Activity [38]: Non-Toxic | Activity [39]: Non-Toxic | MTD at 48 h [40]: 50 mg/kg | Activity [41]: Non-Toxic | Activity [42]: Non-Toxic | Activity [43]: Non-Toxic | Activity [44]: Non-Toxic | Activity [45]: Non-Toxic | Activity [46]: Non-Toxic | Activity [47]: Non-Toxic | Activity [48]: Non-Toxic | Activity [49]: Non-Toxic | Activity [50]: Non-Toxic | Activity [51]: Non-Toxic | Activity [52]: Non-Toxic | Activity [53]: Non-Toxic | Activity [54]: Non-Toxic | Activity [55]: Non-Toxic | Activity [56]: Non-Toxic | clearance [57]: 20 mL/min/kg | Activity [58]: Non-Toxic | Activity [59]: Non-Toxic | Activity [60]: Non-Toxic | Activity [61]: Non-Toxic
